What was measured:
METTL3/14 = details: read-out: Km of SAM for METTL3/14; cited from earlier work
[1] = tested on: non-leukaemic haemopoietic cell line HPC7; assay type: cell-based
[2] = tested on: normal human cord blood CD34+ cells; assay: Colony-forming efficiency of cord blood CD34+ cells; assay type: cell-based; details: 1, 5 or 10 µM
Method in brief: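 Human cord-blood CD34+ cells were plated in StemMACS HSC-CFU semi-solid medium with the test compound at the indicated concentrations or DMSO. Colonies were counted by microscopy 12–14 days after plating.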

[3] = tested on: MOLM-13 and primary murine AML cells; assay: Flow cytometry of differentiation, cell cycle and apoptosis in AML cells; assay type: cell-based
Method in brief: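 Human and/or mouse AML cells were exposed to DMSO or test compound and analysed at the indicated timepoints on an LSRFortessa. Myeloid differentiation was read by anti-mouse CD11b PE/Cy5 or anti-human CD11b PE staining. Apoptosis was read by Annexin V staining. Cell cycle was read by BrdU incorporation with FITC or APC BrdU flow kits.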

[4] = tested on: SP1 and BRD4 protein levels, MOLM-13 cells; assay: Western blot of METTL3 biomarkers in MOLM-13; assay type: cell-based, human; details: MOLM-13, 72 hours
Method in brief: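 MOLM-13 cells were exposed to DMSO or indicated concentrations of test compound for 72 h. Pellets were lysed in 50 mM Tris-HCl pH 8, 450 mM NaCl, 0.1% NP-40 and 1 mM EDTA, with 1 mM DTT and protease/phosphatase inhibitors. Immunoblots were probed with anti-SP1, N- and C-terminal anti-BRD4, and actin or GAPDH antibodies.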

METTL16 = biological target: T1, METTL16 (Homo sapiens, UniProt Q86W50); assay: RNA methyltransferase RFMS activity assay; assay type: biochemical; details: dose-range, top concentration 120 μM
T1 sequence (Q86W50 1-562): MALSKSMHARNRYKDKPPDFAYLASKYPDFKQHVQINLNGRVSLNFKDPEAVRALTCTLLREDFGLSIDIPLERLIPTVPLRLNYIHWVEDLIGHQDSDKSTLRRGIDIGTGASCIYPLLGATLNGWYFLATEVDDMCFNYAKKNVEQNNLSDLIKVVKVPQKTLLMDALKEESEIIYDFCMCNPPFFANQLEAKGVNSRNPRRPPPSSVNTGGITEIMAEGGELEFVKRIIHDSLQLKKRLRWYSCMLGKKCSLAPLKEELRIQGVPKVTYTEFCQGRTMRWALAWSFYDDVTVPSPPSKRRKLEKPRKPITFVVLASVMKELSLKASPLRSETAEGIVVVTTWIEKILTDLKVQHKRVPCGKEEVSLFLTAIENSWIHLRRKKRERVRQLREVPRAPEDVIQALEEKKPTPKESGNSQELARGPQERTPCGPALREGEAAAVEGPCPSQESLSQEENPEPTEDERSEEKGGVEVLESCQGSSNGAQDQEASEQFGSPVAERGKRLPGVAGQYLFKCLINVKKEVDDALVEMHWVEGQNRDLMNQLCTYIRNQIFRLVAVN

[5] = tested on: m6A on poly-A+-enriched RNA, MOLM-13 cells; assay: RNA nucleoside quantification by mass spectrometry in MOLM-13; assay type: cell-based, human; details: MOLM-13, 24 hours
[6] = tested on: panel of human AML cell lines; assay: Proliferation assay, AML cell line panel; assay type: cell-based; details: 0.04-50 μM, read on day 6
MOLM-13 cells = assay: Polysome fractionation and RT-qPCR in MOLM-13 cells; assay type: cell-based, human
Method in brief: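 MOLM-13 cells (5 × 10^7) were exposed to DMSO or 1 μM test compound for 72 h, then to 0.1 mg/ml cycloheximide for 5 min at 37 °C. Lysates were fractionated on a sucrose gradient. RNA from each fraction, or total RNA (RNeasy), was quantified by RT-qPCR in triplicate, normalised to GAPDH, using the standard-curve or comparative CT method.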

[7] = tested on: normal haematopoietic stem and progenitor cells (HSPCs); assay: Colony forming; assay type: cell-based, mouse; details: 1 μM, WT Lin- cells
Method in brief: (§1)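 Lineage-negative cells from wild-type mice or primary murine AML cells, 10,000 per well, were plated in triplicate wells of M3434 methylcellulose with 1 μM test compound. Colonies were counted after 7 days. Another 10,000 cells were then re-seeded and re-counted weekly through the 3rd replating.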

[8] = tested on: human AML patient derived xenografts (PDX); assay: Human AML patient derived xenograft; assay type: in vivo, mouse
normal haematopoiesis = assay: Toxicity on normal haematopoiesis in vivo; parameters: species or system mouse; details: 50 mg/kg daily for 14 days
[9] = Pharmacokinetic analysis in mice; assay type: in vivo, mouse; details: single intra-peritoneal dose of 50 mg/kg, over 24h
[10] = tested on: primary murine MLL-AF9/Flt3^Itd/+ AML; assay: Primary murine MLL-AF9/Flt3Itd/+ AML in vivo model; parameters: species or system mouse
[11] = tested on: m6A peaks on poly-A+-enriched RNA, MOLM-13 cells; assay: m6A-meRIP-seq and meRIP-qPCR in MOLM-13 cells; assay type: cell-based, human
[12] = biological target: METTL3/METTL14 heterodimer (Homo sapiens, UniProt Q86U44); assay: Surface plasmon resonance; assay type: binding; details: 50 µM SAM in running buffer
panel of 468 kinases = assay: KINOMEscan kinase binding panel; details: 10 µM; inhibition = less than 50% control activity
primary murine AML cells = assay: Colony forming; assay type: cell-based, mouse; details: 1 μM
Method in brief: as §1

[13] = MOLM-13 and primary murine AML cells
[14] = murine or patient-derived AML cells from treated primary transplants

METTL3/METTL14 heterodimer, sequence (Q86U44 whole entry): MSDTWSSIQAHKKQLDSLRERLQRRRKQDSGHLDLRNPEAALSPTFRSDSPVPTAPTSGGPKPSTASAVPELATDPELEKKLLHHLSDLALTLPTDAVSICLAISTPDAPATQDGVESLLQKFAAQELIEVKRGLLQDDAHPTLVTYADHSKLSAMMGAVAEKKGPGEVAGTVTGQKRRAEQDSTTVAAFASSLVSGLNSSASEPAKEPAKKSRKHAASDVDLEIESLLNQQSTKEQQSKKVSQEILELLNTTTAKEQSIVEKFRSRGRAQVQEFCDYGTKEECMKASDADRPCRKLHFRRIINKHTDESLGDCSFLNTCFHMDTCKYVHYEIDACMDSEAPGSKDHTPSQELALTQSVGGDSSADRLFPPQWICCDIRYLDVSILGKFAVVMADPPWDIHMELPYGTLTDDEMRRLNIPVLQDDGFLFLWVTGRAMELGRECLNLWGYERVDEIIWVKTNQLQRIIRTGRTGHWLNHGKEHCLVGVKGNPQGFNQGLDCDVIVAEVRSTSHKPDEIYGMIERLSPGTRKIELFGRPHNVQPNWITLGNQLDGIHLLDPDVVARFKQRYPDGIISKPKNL
METTL3/METTL14 heterodimer, sequence (Q9HCE5 whole entry partner): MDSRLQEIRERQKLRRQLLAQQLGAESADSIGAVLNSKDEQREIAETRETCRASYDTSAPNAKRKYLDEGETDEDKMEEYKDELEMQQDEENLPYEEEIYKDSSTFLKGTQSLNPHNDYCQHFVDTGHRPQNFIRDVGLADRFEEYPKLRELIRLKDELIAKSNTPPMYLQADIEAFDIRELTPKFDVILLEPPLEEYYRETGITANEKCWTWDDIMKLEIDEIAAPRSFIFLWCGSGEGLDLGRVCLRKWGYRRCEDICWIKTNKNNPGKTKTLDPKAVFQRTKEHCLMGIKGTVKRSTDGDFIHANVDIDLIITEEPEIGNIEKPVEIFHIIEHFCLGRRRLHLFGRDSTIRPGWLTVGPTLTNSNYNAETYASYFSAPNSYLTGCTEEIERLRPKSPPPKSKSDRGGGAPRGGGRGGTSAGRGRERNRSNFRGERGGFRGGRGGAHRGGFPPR

## C[S+](CC[C@H](N)C(=O)[O-])C[C@H]1O[C@@H](n2cnc3c(N)ncnc32)[C@H](O)[C@@H]1O (stereo partly shown) [SAM, S-adenosyl methionine]
METTL3/14
  Km: 0.1 µM

## O=C(NCc1cn2cc(CNCC3CCCCC3)ccc2n1)c1cc(=O)n2ccccc2n1 [STM2457]
[1]; Annexin V, 1 µM
  apoptosis in normal non-leukaemic haemopoietic cells: not in normal non-leukaemic haemopoietic cells
[1]; non-leukaemic HPC7, 1 µM
  differentiation and cell cycle in HPC7: the same effects were not identified
[2]
  colony-forming ability of normal human cord blood CD34+ cells: did not affect
[3]; Annexin V, 1 µM
  apoptosis in human and mouse AML models: induced apoptosis
[3]; [13]
  cell cycle (BrdU): cell cycle arrest
  myeloid differentiation (CD11b/Mac1): significant myeloid differentiation
[4]
  SP1 and BRD4 protein levels: dose-dependent reduction
METTL16
  inhibition of METTL16: no inhibition
[5]
  m6A on poly-A+-enriched RNA: concentration-dependent reduction
  other RNA modifications (m6Am, m6_2A, m7G) on poly-A+-enriched RNA: No changes were detected
[6]
  proliferation of human AML cell line panel: significant growth reduction in a concentration-dependent manner
MOLM-13 cells; MOLM-13, 1μM, 72 hours
  polysome profile: loss of high polysome fractions
MOLM-13 cells; MOLM-13, RT-qPCR of total RNA
  overall RNA expression levels of BRD4 and SP1: showed no alterations
[7]
  colony forming of normal haematopoietic stem and progenitor cells (HSPCs): no effect
[8]; 50 mg/kg
  human CD45+ cells in bone marrow and spleen: reduction of human CD45^+ cells in bone marrow and spleen
[8]; 50 mg/kg IP daily
  mouse lifespan in PDX: significantly prolonged
  toxicity and body weight in PDX mice: no overt toxicity or effect on mouse body weight
[8]; 50 mg/kg IP daily, 3 PDX models
  engraftment and AML expansion in PDX: impairment of engraftment and AML expansion
[8]; 30 or 50 mg/kg
  total m6A levels on poly-A+-enriched RNA in PDX bone marrow: significantly reduced
Normal haematopoiesis
  bone marrow HSCs and early progenitors, peripheral blood counts, body weight: No significant changes
  m6A levels on poly-A+-enriched RNA of healthy bone marrow: significantly reduced
[9]
  half-life / exposure in vivo: sufficient half-life
[10]; 30 mg/kg
  CD48+ intensity of L-GMP cells: increased
  engrafted AML cells in bone marrow: reduction in the engrafted AML cells
  spleen size: reduction in spleen size
[10]; bone marrow, PDX 50 mg/kg and murine model 30 mg/kg
  CD93+ and L-GMP leukaemia stem cell populations: significantly reduced
[10]; [14]
  AML cells in peripheral blood after re-transplantation: marked decrease
  lifespan after re-transplantation: significant lifespan prolongation
[11]; MOLM-13, 1 µM, 24 or 48 hours
  m6A levels in METTL3-dependent substrates including HOXA10 and MYC (meRIP-qPCR): reduced m^6A levels
[11]; MOLM-13, 1 μM, 48 hours, of 11,909 m6A peaks identified
  m6A peaks reduced upon treatment: 4,666
[12]
  binding mode with SAM in the SPR running buffer: co-factor competitive binding mode
Panel of 468 kinases
  inhibitory effect on kinase panel: no inhibitory effect
Primary murine AML cells
  clonogenic potential of primary murine AML cells: significantly reduced

Source: article PMC7613134 (Nature, 2021)
